ChEMBL document CHEMBL1139282, “6-Bicycloaryl substituted (S)- and (R)-5,6-dihydro-2H-pyran-2-ones: asymmetric synthesis, and anti-proliferative properties” (Bioorg Med Chem, 2009)

Columns and labels:
Assay type in all cases: functional, cell-based
MCF7 [1] = assay: Cytotoxicity against human MCF7 cells after 48 hrs by MTT assay; conditions: MCF7, 48 h
Summary of the method: (§1)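 PC-3 kept in DMEM with 5% FBS, MCF-7 in RPMI-1640 with 15% FBS, both used at passages 10-20. Seeded at 1×10^4 cells/well, attached 24 h, then treated 48 h at 0.01-50 µM with final 1% DMSO, in triplicate. Wells PBS-washed, diluted MTT stock (1:10) added for 3.5 h, plates centrifuged before formazan read-out.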

PC-3 [2] = assay: Cytotoxicity against human PC3 cells after 48 hrs by MTT assay; conditions: PC-3, 48 h; summary of the method: as §1
DU-145 = assay: Cytotoxicity against human DU145 cells after 72 hrs by MTT assay; conditions: DU-145, 72 h
Summary of the method: (§2)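 ATCC-sourced lines grown at 37 °C, 5% CO2 in RPMI-1640 or DMEM with 5-10% FBS plus penicillin/streptomycin. Cells exposed to a range of doses for 72 h at 37 °C. MTT added, medium removed 4 h later, formazan dissolved in DMSO and read at 570-690 nm. IC50 from three independent assays, two wells each, via % viability.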

LNCaP = assay: Cytotoxicity against human LNCAP cells after 72 hrs by MTT assay; summary of the method: as §2
MCF7 [3] = assay: Cytotoxicity against human MCF7 cells after 72 hrs by MTT assay; conditions: MCF7, 72 h; summary of the method: as §2
PC-3 [4] = assay: Cytotoxicity against human PC3 cells after 72 hrs by MTT assay; conditions: PC-3, 72 h; summary of the method: as §2

Row | Structure (SMILES) | IC50 (MCF7 [1]) [µM] | IC50 (PC-3 [2]) [µM] | IC50 (DU-145) [µM] | IC50 (LNCaP) [µM] | IC50 (MCF7 [3]) [µM] | IC50 (PC-3 [4]) [µM]
1 | C=CC[C@@H](OC(=O)C=C)c1ccnc2ccccc12 | 13.2 | 15 | – | – | – | –
2 | C=CC[C@@H](OC(=O)C=C)c1cnc2ccccc2c1 | 28.8 | 16.3 | – | – | – | –
3 | O=C1C=CC[C@H](c2ccnc3ccccc23)O1 | 32.5 | 9.8 | – | – | – | –
4 | O=C1C=CC[C@H](c2cccc3ccccc23)O1 | 2.6 | 0.8 | – | – | – | –
5 | Cc1ccc([C@H]2CC=CC(=O)O2)c2ccccc12 | 0.44 | 0.05 | – | – | – | –
6 | O=C1C=CC[C@H](c2cnc3ccccc3c2)O1 | 3.2 | 2.5 | – | – | – | –
7 | Cc1ccc2ccccc2c1[C@H]1CC=CC(=O)O1 | 2.6 | 0.13 | – | – | – | –
8 | O=C1C=CC[C@H](c2ccc3ccccc3c2)O1 | – | – | 12 | 11 | 19 | 3
9 | C=CC[C@@H](OC(=O)C=C)c1c(C)ccc2ccccc12 | 10.4 | 8.8 | – | – | – | –
10 | C=CC[C@@H](OC(=O)C=C)c1cccc(Oc2ccccc2)c1 | > 50 | > 50 | – | – | – | –
11 | O=C1C=CC[C@H](/C=C/c2ccccc2)O1 [GONIOTHALAMIN] | – | – | 19 | 12 | 28 | 4
12 | O=C1C=CC[C@H](c2cccc(Oc3ccccc3)c2)O1 | > 50 | 11 | – | – | – | –
13 | C=CC[C@@H](OC(=O)C=C)c1ccc(C)c2ccccc12 | 33.1 | 45 | – | – | – | –
14 | C=CC[C@@H](OC(=O)C=C)c1cccc2ccccc12 | > 50 | 22.9 | – | – | – | –
15 | O=C1C=CC[C@@H](c2ccc3ccccc3c2)O1 | – | – | 28 | 15 | 37 | 12
